For assay [1], the system named is Eimeria tenella. Put plainly: Antiparasitic activity against Eimeria tenella in chicken at 25 ppm in feed assessed as percent reduction in oocyst. The class given is functional. The arrangement: scale not given: the % may be the effect or the level left. A digest of the protocol:
(§1)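 Infected chickens given compound orally in feed (ppm), seven-day in vivo efficacy model; activity quantified from oocyst shedding and graded as percent oocyst reduction versus infection.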

In assay [2] the target is cGMP-dependent protein kinase (Eimeria tenella, UniProt Q8MMZ8). Briefly: Inhibitory activity against PKG.
Assay [3] concerns Eimeria acervulina. Put plainly: Antiparasitic activity against Eimeria acervulina in chicken at 25 ppm in feed assessed as percent reduction in oocyst. The class given is functional. Set-up: scale not given: the % may be the effect or the level left. The procedure, abridged: as §1
In assay [4] the test system is Eimeria tenella. Put plainly: Antiparasitic activity against Eimeria tenella in chicken at 12.5 ppm in feed assessed as percent reduction in oocyst. The class given is functional. The arrangement: scale not given: the % may be the effect or the level left. A digest of the protocol: as §1
In assay [5] the test system is Eimeria acervulina. Briefly: Antiparasitic activity against Eimeria acervulina in chicken at 12.5 ppm in feed assessed as percent reduction in oocyst. The class given is functional. Set-up: scale not given: the % may be the effect or the level left. A digest of the protocol: as §1
The subject of assay [6] is Salmonella typhimurium. Briefly: […] against Salmonella Typhimurium TA98 at 6000 ug/plate by Ames microbial mutagenesis assay. The following applies: Salmonella enterica subsp. enterica serovar Typhimurium. The class given is functional, organism-based. The procedure, abridged:
(§2)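 Plate-incorporation reverse mutation test: about 10^8 bacterial cells in molten top agar are mixed with test article in DMSO and cofactor plus S9 fraction (50 µL/plate) from induced male Sprague–Dawley rats. Plated in triplicate and incubated 37 °C for 48 h. Revertant colonies are counted automatically, as mean ± standard deviation (n = 3). A twofold or greater increase over solvent control counts as positive.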

Assay [7] concerns Salmonella typhimurium. Put plainly: […] against Salmonella Typhimurium TA98 at 3000 ug/plate by Ames microbial mutagenesis assay. The class given is functional, organism-based. The following applies: Salmonella enterica subsp. enterica serovar Typhimurium. A digest of the protocol:
as §2

For assay [8], the system named is Salmonella typhimurium. Put plainly: […] against Salmonella Typhimurium TA100 at 6000 ug/plate by Ames microbial mutagenesis assay. The following applies: Salmonella enterica subsp. enterica serovar Typhimurium. The class given is functional, organism-based. The procedure, abridged: as §2
Assay [9] relates to Eimeria acervulina. Put plainly: Antiparasitic activity against Eimeria acervulina in chicken at 6.25 ppm in feed assessed as percent reduction in oocyst. Set-up: scale not given: the % may be the effect or the level left. The class given is functional. A digest of the protocol: (§3)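 Seven-day in vivo anticoccidial model in chickens infected with E. tenella and E. acervulina. Compound is given orally in feed (ppm). Oocyst shedding from infected birds is quantified, and activity is graded by percent oocyst reduction.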

The test system of assay [10] is Salmonella typhimurium. Briefly: […] against Salmonella Typhimurium TA100 at 3000 ug/plate by Ames microbial mutagenesis assay. The class given is functional, organism-based. The following applies: Salmonella enterica subsp. enterica serovar Typhimurium. The procedure, abridged:
as §2

For assay [11], the system named is Eimeria tenella. Briefly: Antiparasitic activity against Eimeria tenella in chicken at 6.25 ppm in feed assessed as percent reduction in oocyst. The class given is functional. Set-up: scale not given: the % may be the effect or the level left. The procedure, abridged: as §3

pIC50: −log10 of the molar value. The source made the active and inactive calls. The rule behind the calls is not given here.

Chain of cGMP-dependent protein kinase (Q8MMZ8 whole entry): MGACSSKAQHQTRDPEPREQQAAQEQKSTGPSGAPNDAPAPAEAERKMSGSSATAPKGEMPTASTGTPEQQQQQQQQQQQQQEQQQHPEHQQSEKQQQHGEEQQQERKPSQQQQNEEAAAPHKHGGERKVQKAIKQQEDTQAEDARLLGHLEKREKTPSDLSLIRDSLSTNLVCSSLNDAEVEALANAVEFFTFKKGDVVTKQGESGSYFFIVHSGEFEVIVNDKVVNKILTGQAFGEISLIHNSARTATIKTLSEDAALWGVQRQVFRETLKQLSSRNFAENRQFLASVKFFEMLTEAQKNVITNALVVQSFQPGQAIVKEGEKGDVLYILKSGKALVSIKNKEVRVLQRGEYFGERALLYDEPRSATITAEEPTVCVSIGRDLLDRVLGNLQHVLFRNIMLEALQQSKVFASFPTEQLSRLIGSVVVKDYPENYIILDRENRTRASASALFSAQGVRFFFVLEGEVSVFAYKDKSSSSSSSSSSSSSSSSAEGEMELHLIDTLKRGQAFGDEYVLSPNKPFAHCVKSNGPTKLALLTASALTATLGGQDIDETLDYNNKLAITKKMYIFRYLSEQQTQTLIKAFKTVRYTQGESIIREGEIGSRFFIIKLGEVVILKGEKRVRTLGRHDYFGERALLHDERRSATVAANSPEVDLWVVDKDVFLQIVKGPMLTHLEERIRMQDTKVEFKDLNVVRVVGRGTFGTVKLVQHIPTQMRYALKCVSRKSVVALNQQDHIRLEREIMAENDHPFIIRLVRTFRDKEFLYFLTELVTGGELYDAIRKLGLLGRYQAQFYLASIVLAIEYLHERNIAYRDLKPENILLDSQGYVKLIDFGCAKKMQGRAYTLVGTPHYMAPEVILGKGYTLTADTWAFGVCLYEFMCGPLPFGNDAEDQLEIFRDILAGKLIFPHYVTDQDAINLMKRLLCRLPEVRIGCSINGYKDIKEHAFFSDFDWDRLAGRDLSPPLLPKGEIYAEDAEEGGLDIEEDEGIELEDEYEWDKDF

As to `Nc1nccc(-c2c(-c3ccc(F)cc3)nc3cc(Cl)ccn23)n1`, the Activity in [1] and in assay [3] was less than 50% throughout. For the same compound, the pIC50 in assay [2] was 8.57.
For `CCCNc1nccc(-c2c(-c3ccc(F)cc3)nc3cc(CN(C)C)ccn23)n1`, the Activity entry in assay [4] and in assay [5] was “>=80%” throughout. Besides, the negative-log IC50 (pIC50) in assay [2] is 9.89.
Regarding `CN(C)Cc1ccn2c(-c3ccnc(N(C)C)n3)c(-c3ccc(F)cc3)nc2c1`, the Activity in [1] and in assay [3] was less than 50% throughout. Also, the negative logarithm of the IC50 (pIC50) in [2] is 8.60.
For `CN(C)Cc1ccn2c(-c3ccnc(NCc4ccccc4)n3)c(-c3ccc(F)cc3)nc2c1`, the Activity entry in [1] and in assay [3] was “>=80%” throughout. The same compound gave a pIC50 in assay [2] of 10.09.
Consider `NCc1ccn2c(-c3ccnc(N)n3)c(-c3ccc(F)cc3)nc2c1`, for which the Activity in assay [1] and in assay [3] was less than 50% each time. Moreover, in assay [2], the pIC50 is 9.74.
Take `CN1CCC(c2ccn3c(-c4ccnc(N)n4)c(-c4ccc(F)cc4)nc3c2)CC1`: the outcome in [6], in assay [7], in assay [8] and in assay [10] was Active. In [2], the negative logarithm of the IC50 (pIC50) was 10.40. In addition, the Activity result in assay [9] is reported as “>=80%”; in assay [5] it was 50%; in assay [11], “>=80%”.
For `CNc1nccc(-c2c(-c3ccc(F)cc3)nc3cc(CN(C)C)ccn23)n1`, the Activity result in [1] and in assay [3] was “>=80%” throughout. For the same compound, the pIC50 in [2] was 9.77.
In the case of `CNCc1ccn2c(-c3ccnc(N)n3)c(-c3ccc(F)cc3)nc2c1`, the Activity in assay [1] and in [3] was less than 50% throughout. The same compound showed a pIC50 in assay [2] of 9.82.
With `Nc1nccc(-c2c(-c3ccc(F)cc3)nc3cc(C4CCNCC4)ccn23)n1`, the Activity in assay [1] and in assay [3] was less than 50% throughout. Also, the pIC50 in assay [2] was 10.30.
Take `CN(C)Cc1ccn2c(-c3ccncn3)c(-c3ccc(F)cc3)nc2c1`: the Activity in [1] and in [3] was less than 50% throughout. In assay [2], this compound gave a pIC50 of 8.72.
Regarding `COc1nccc(-c2c(-c3ccc(F)cc3)nc3cc(CN(C)C)ccn23)n1`, the Activity in assay [1] and in [3] was less than 50% throughout. Moreover, in [2], the negative-log IC50 (pIC50) was 8.59.
For `CN(C)Cc1ccn2c(-c3ccnc(N)n3)c(-c3ccc(F)cc3)nc2c1`, the Activity result is reported as “>=80%” in assay [4], 50% in assay [9], “>=80%” in assay [5] and 50% in assay [11]. Besides, the outcome in [6], in assay [7], in assay [8] and in assay [10] was Active. Also, the negative logarithm of the IC50 (pIC50) in assay [2] is 9.96.
With `CN(C)Cc1ccn2c(-c3ccnc(NCC(C)(C)C)n3)c(-c3ccc(F)cc3)nc2c1`, the Activity entry in assay [4] and in assay [5] was “>=80%” each time. The compound also showed a negative-log IC50 (pIC50) in assay [2] of 9.82.
With `Nc1nccc(-c2c(-c3ccc(F)cc3)nc3cc(CO)ccn23)n1`, the Activity in assay [1] and in [3] was less than 50% in each case. The same compound gave a pIC50 in assay [2] of 8.57.
For `N#Cc1ccn2c(-c3ccnc(N)n3)c(-c3ccc(F)cc3)nc2c1`, the Activity in [1] and in [3] was less than 50% each time. The compound also showed a pIC50 in assay [2] of 7.95.

Usually pIC50 stands for the negative decadic logarithm of the IC50, by convention in mol/L.

The values are drawn from ChEMBL document CHEMBL1146986, “Synthesis and SAR studies of very potent imidazopyridine antiprotozoal agents” (Bioorg Med Chem Lett, 2006).
